Screening results as filed in PubChem.
TbMetRS inhib = blocks T. brucei methionyl-tRNA synthetase activity. purified T. brucei MetRS, ATP depletion, Kinase-Glo luminescence. inhibition, % at 11.9 µM. hit rate 0.4% among 360,000. AID 624268;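 active means inhibition above a per-plate cutoff of the control wells' mean inhibition plus 3 SD, cut at about 5.5% in these data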;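 further: 0% = DMSO wells median and 100% = median of wells with control inhibitor compound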
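Test system – parasite MetRS enzyme · Reagent – substrates ATP, L-methionine and bulk Escherichia coli tRNA · Doses – 11.9 µM compound single dose, 0.9% DMSO · Times – 15 min enzyme-compound preincubation, 2 h reaction, 10 min detection, 25 °C · Signal – Kinase-Glo luminescence, ATP depletion format · Controls – DMSO-only wells as low control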
WT yeast gro inh = growth inhibition of WT yeast, mitochondrial fusion screen | mitochondrial fusion phenotypic screen, WT strain | inhibition, % at 10 µM | hit rate 2.1% among 190,000; in the data active means inhibition above about 58%; tested in S. cerevisiae
MPTP inh = permeability transition pore inhibition. isolated mouse mitochondria, Ca2+ swelling absorbance, 30 min. inhibition, % at 10 µM. hit rate 1.4% among 360,000;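 active means inhibition of 50% or more, scaled per plate between neutral and stimulator controls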;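 further: 0% = DMSO wells given calcium and 100% = 1 mM EGTA wells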
NR3A LBD binder = modulators (binders) of human NR3A ligand-binding domain; hit rate 2.5% among 340,000; Tm shift relative to glycine control, % at 25 µM; NR3A LBD differential scanning fluorimetry, Tm shift; 0% = protein alone, 100% = glycine-bound protein;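 active means melting temperature shift of at least 10% of the positive control shift, at one fixed dose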
EBV gp42 inh = blocks Epstein-Barr virus glycoprotein 42 binding | Q1HVG2 | Fluorescence polarization binding assay, mP read-out | inhibition, % (tested at 21.74 µM) | hit rate 0.42% among 220,000; in the data active means inhibition above about 50%
Target sequence (Q1HVG2 whole entry, looked up): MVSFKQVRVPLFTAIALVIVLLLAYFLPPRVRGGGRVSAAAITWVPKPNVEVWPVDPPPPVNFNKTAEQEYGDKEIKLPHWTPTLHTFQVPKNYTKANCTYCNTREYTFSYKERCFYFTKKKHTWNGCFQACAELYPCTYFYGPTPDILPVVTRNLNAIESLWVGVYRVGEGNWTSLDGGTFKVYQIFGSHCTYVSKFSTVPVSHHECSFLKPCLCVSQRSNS
CHOP inh = CHOP inhibition in unfolded protein response | inhibition, % at 10 µM | hit rate 3.8% among 220,000 | CHO-K1 CHOP-promoter luciferase, tunicamycin-induced, 15-18 h;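 active means compounds that reduced the stress-induced luciferase reporter signal by more than about 70% of percent inhibition, limit read from the data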;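 further: 0% = tunicamycin plus vehicle and 100% = wells without tunicamycin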
Active calls of the source: *; / = no result given. Only some compounds are listed: those with a hit (about 6.4% of all), similar ones and a draw of the others.

SMILES	TbMetRS inhib	WT yeast gro inh	MPTP inh	NR3A LBD binder	EBV gp42 inh	CHOP inh
C[C@]12CC[C@@H](O)CC1=CC(=O)C1C2CC[C@]2(C)C(=O)CCC12 (some centres undefined)	0	/	0	11*	/	/
CNc1cc(Cl)c2nonc2c1[N+](=O)[O-]	0	54	-1	2	5	107*
O=C1NC(=O)N(c2ccc3c(c2)OCO3)C(=O)/C1=C/c1ccsc1	-1	-15	-3	-2	-12	9
CCCC1=C(C(=O)OCC)C2(C(=O)Nc3ccccc32)C(C#N)=C(N)O1 (centres undefined)	1	4	-1	-2	-13	-6
OCCNc1c2c(nc3ccccc13)CCCC2	0	65*	1	12*	-15	-14
C=CCn1c(O)c(C(CC)=NCc2cc(OC)cc(OC)c2)c(=O)[nH]c1=O	0	-29	1	1	-12	34
Cc1ccc(OCCn2cccc2/C=C2/C(=O)NC(=O)N(Cc3ccco3)C2=O)cc1	1	/	2	-10	-23	-17
CN1C(=O)C(Cc2nc3ccccc3c(=O)n2-c2ccccc2)c2ccccc21 (centres undefined)	0	-8	0	-2	-9	17
O=C(COc1ccc(Br)cc1)N1CCN(C2CCCC2)CC1	-2	-3	0	1	-12	-26
CCCNC(=O)c1c(N)n(Cc2ccc3c(c2)OCO3)c2nc3ccccc3nc12	1	-3	0	21*	-13	75*
C=CCNC(=S)Nc1ccc(OC(=O)Nc2ccc(Cl)c(Cl)c2)cc1	1	/	16	21*	-12	22
Nc1ccccc1N=Cc1c(O)n(CCC2=CCCCC2)c(=O)[nH]c1=O	-4	22	3	-12	-19	15
CN1C(=O)C(=Cc2cn(CC(=O)N3CCCC3)c3ccccc23)C(=O)N(C)C1=O	-1	/	-2	1	/	/
COC(=O)C1CN(C#N)N(c2ccc(Cl)cc2)C12c1ccccc1-c1ccccc12 (centres undefined)	0	74*	-2	3	1	/
CN1CCCC1C(O)(c1ccccc1)c1ccccc1 (centres undefined)	-1	/	-2	1	/	/
CC(C)c1ccc(N2C(=O)NC(=O)/C(=C/c3cnc(-c4ccccc4)nc3)C2=O)cc1	0	3	1	-15	7	-39
COc1cc(Br)cc(CN2CCN(C)CC2)c1O	0	6	0	11*	-10	12
O=c1c2ccccc2[se]n1-c1ccccc1	-1	97*	-1	32*	-12	35
CCN1C(=O)/C(=C/c2ccc3c(c2)CCN3CCCCl)C(=O)NC1=S	0	18	11	0	-1	90*
COc1ccc(CCn2c(O)c(C=Nc3ccc(F)cc3)c(=O)[nH]c2=O)cc1OC	0	/	9	2	-18	21
Cc1cccc(N2C(=O)/C(=C/c3ccc(CN(CCC#N)S(C)(=O)=O)o3)C(=O)NC2=S)c1	-1	-6	-2	-8	-10	12
COc1cc(/C=C2\C(=O)NC(=O)N(c3ccccc3)C2=O)c([N+](=O)[O-])cc1OC	0	-6	1	-5	2	16
O=C1NC(=O)N(Cc2ccc(F)cc2)C(=O)/C1=C\c1ccoc1	-1	/	-2	2	-44	-52
CC1CCCCN1CC(O)c1c[nH]c2ccccc12 (centres undefined)	1	/	0	-2	/	/
CC(C)[C@]12O[C@H]1[C@@H]1O[C@]13[C@]1(O[C@H]1C[C@H]1C4=C(CC[C@@]13C)C(=O)OC4)[C@@H]2O	/	-6	/	/	-5	103*
SMILES	TbMetRS inhib	WT yeast gro inh	MPTP inh	NR3A LBD binder	EBV gp42 inh	CHOP inh
CCc1ccc(N2C(=O)NC(=O)/C(=C\c3cccn3CCOc3ccc(C(C)C)cc3)C2=O)cc1	0	-8	2	8	-3	87*
O=C1NC(=S)NC(=O)C1=Cc1ccc(OCC(=O)N2CCCC2)cc1	-1	/	0	-1	/	/
CC(C)=CCc1c(O)cc2c(c1O)C(=O)CC(c1ccc(O)cc1)O2 (centres undefined)	0	/	4	26*	-10	77*
CC(C)CNC(=O)c1c(N)n(Cc2ccc3c(c2)OCO3)c2nc3ccccc3nc12	3	17	3	22*	2	85*
O=C1NC(=O)C(=Cc2cccc(OCCOc3ccccc3)c2)C(=O)N1	-1	/	1	-1	/	/
O=C1NC(=O)N(Cc2ccc(F)cc2)C(=O)/C1=C/c1cccs1	0	8	-1	-2	-10	55
CC(C)CCNC(=O)c1c(N)n(Cc2ccc3c(c2)OCO3)c2nc3ccccc3nc12	1	12	5	32*	19	36
C=C1C(=O)O[C@@H]2C[C@@H](C)[C@@H]3C=CC(=O)[C@@]3(C)[C@@H](OC(=O)CC(=O)O[C@H]3[C@@H]4C(=C)C(=O)O[C@@H]4C[C@@H](C)[C@@H]4C=CC(=O)[C@]43C)[C@H]12	0	/	-2	-2	-3	108*
CCNC(=O)NC(=O)C(C)OC(=O)c1c(C)nn(Cc2ccccc2Cl)c1Cl (centres undefined)	-1	5	4	-5	-5	26
CCOc1cc(C2C(C#N)=C(N)Oc3c2c(=O)oc2ccccc32)ccc1OC(=O)c1cccs1 (centres undefined)	0	21	-1	20*	-11	18
CCCNC(=O)c1c(N)n(Cc2ccco2)c2nc3ccccc3nc12	/	8	/	-10	2	83*
CC1Oc2cc3c(-c4c(O)cc(O)c5c(O)c6c(cc45)OC(C)C(C)C6=O)c(O)cc(O)c3c(O)c2C(=O)C1C (centres undefined)	3	/	18	18*	4	102*
C=Cn1ccnc1P(=S)(c1ccn(C)c1)c1nccn1C=C	1	10	-1	1	-17	-11
Cc1oc2ccc(OC(=O)N(C)C)cc2c1C(=O)OC(C)C	-2	75*	1	0	-4	48
Cc1nnc2ccc(-c3cccc(C(F)(F)F)c3)nn12	-1	/	-3	1	/	/
CCOP(=O)(OCC)C(O)c1ccc2c(c1)OCO2 (centres undefined)	0	/	1	1	-2	5
O=C(N/N=C/c1c(O)n(CCC2=CCCCC2)c(=S)[nH]c1=O)c1ccccc1	-1	4	24	24*	-20	19
CCC(C)N1C(=O)/C(=C\c2cc3c4c(c2)CCCN4CCC3)C(=O)NC1=S (centres undefined)	0	13	18	-17	-3	-62
C=Cn1ccnc1P(=S)(c1nccn1C=C)C1CCCCC1	0	20	1	-1	-2	-17
O=[N+]([O-])c1ccc(O)c([N+](=O)[O-])c1	0	/	0	18*	/	/
Cc1sc2c(c1C)C(c1ccc(C(C)(C)C)cc1)=NCC(=O)N2CC(=O)Nc1nccs1	0	-2	11	-5	-6	84*
